Experimental data taken from ChEMBL document CHEMBL2169820, “Synthesis and biological activities of polyquinoline derivatives: new Bcl-2 family protein modulators” (Eur J Med Chem, 2012).
Active and inactive are the calls of the source. The calls are words filed in the database; no cut-off is given here.

test system: MEF; assay: Induction of cell death in mouse MEF cells containing Bax/Bak double knock out at 1 uM by Annexin V and propidium iodide staining based FACS method; assay type: functional; conditions: not given
Procedure, shortened: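 Wild-type and Bax/Bak double-knockout MEFs were grown in DMEM with 10% FBS, 2 mM glutamine, 10 mM Hepes and gentamicin. They were treated for 24 h and stained with propidium iodide, with or without Annexin V, then analysed by flow cytometry. Data are mean ± SEM of 3 independent experiments.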

Question: How did the Activity turn out when `CN[C@@H]1C[C@H]2O[C@@](C)([C@@H]1OC)n1c3ccccc3c3c4c(c5c6ccccc6n2c5c31)C(=O)NC4` was run?
Answer: Its Activity is “Active”.

target: Bcl-2-like protein 1 (Homo sapiens, UniProt Q07817); assay: Inhibition of Bcl-XL-mediated cell death reduction expressed in serum starved mouse 3T3 cells assessed as residual cell viability at 5 uM incubated for 96 hrs by propidium iodide staining based FACS method; conditions: NIH3T3
Sequence (Q07817 whole entry): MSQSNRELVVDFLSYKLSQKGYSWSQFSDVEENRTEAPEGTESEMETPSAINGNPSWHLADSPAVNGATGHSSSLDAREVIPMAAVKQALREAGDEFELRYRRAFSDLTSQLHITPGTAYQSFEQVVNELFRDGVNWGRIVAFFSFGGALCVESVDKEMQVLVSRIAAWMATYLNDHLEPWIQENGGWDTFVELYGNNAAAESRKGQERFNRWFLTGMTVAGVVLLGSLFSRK
Procedure, shortened: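 3T3 cells infected with pMig-hBcl-xL vector to overexpress human Bcl-xL, maintained in DMEM/10% FBS. Compound 5 µM given under serum starvation; % residual viability scored at 96 h by propidium iodide staining and FACS.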

Question: Which Activity does the source give for `CCCOc1nc2ccccc2cc1-c1cc(C(C)C)c2cc(-c3cc(C(C)C)c4ccc(N5CCOCC5)nc4c3)c(OCCC)nc2c1` here?
Answer: The Activity was 92.9%.

Question: Which Activity does the source give for `CCCOc1nc2ccccc2cc1-c1cc(C(C)C)c2cc(-c3cc(C(C)C)c4ccc(N5CCCC5)nc4c3)c(OCCC)nc2c1` here?
Answer: The Activity was 94.6%.

Question: For `CCOc1nc2cc(-c3cc4ccccc4nc3N3CCOCC3)cc(C(C)C)c2cc1-c1cc(C(C)C)c2ccc(N3CCOCC3)nc2c1`, which Activity is on record?
Answer: The Activity was 96.5%.

Question: With `CCOc1nc2cccc(C(C)C)c2cc1-c1cc(C(C)C)c2ccc(N3CCOCC3)nc2c1` as the compound, how does the Activity read?
Answer: The Activity was 70.3%.

Question: For `CCCOc1nc2cc(-c3cc4ccccc4nc3N3CCCC3)cc(C(C)C)c2cc1-c1cc(C(C)C)c2ccc(N3CCOCC3)nc2c1`, which Activity is on record?
Answer: Its Activity is 96.5%.

Question: For `CC(C)c1cc(-c2cc3ccccc3nc2N2CCOCC2)cc2nc(N3CCOCC3)ccc12`, which Activity is on record?
Answer: Its Activity is 67.9%.

Question: How did the Activity turn out when `CCOc1nc2cccc(C(C)C)c2cc1-c1cc(C(C)C)c2ccc(N3CCCC3)nc2c1` was run?
Answer: The Activity was 91.6%.
